According to ChEMBL document CHEMBL2331445, “Chemical, biochemical and microbiological properties of a brominated nitrovinylfuran with broad-spectrum antibacterial activity” (Bioorg Med Chem, 2013):
Values after ≈ are worked out from the molar mass of the structure shown. Active and inactive are the calls of the source. The calls are words filed in the database; no cut-off is given here.

What was measured:
[1] = Cytotoxicity against human SW707 cells after 72 hrs by crystal violet staining method; assay type: ADME, cell-based; settings: SW707, 72 h
CAPAN-1 = assay: Cytotoxicity against human Capan1 cells after 72 hrs by crystal violet staining method; assay type: ADME, cell-based; settings: CAPAN-1, 72 h
Ca-Ski = assay: Cytotoxicity against human CaSki cells after 72 hrs by crystal violet staining method; assay type: ADME, cell-based
Calu-6 = assay: Cytotoxicity against human Calu6 cells after 72 hrs by crystal violet staining method; assay type: ADME, cell-based; settings: Calu-6, 72 h
MeWo = assay: Cytotoxicity against human MeWo cells after 72 hrs by crystal violet staining method; assay type: ADME, cell-based
A-431 = assay: Cytotoxicity against human A431 cells after 72 hrs by crystal violet staining method; assay type: ADME, cell-based; settings: A-431, 72 h
[2] = Cytotoxicity against human Flow 2002 cells after 72 hrs by crystal violet staining method; assay type: ADME, cell-based; settings: Flow 2002, 72 h
HaCaT = assay: Cytotoxicity against human HaCaT cells after 72 hrs by crystal violet staining method; assay type: ADME, cell-based
Staphylococcus aureus [3] = assay: microbe, parasite or virus in culture; assay type: functional; settings: NCTC 10442
Staphylococcus aureus [4] = assay: microbe, parasite or virus in culture; assay type: functional; settings: ATCC 25923
[5] = Inhibition of Staphylococcus aureus MurA2 expressed in Escherichia coli BL21(lambdaDE3) using UNAG and PEP as substrate incubated for 10 mins prior to PEP addition measured after 60 mins by spectrophotometric analysis
[6] = Inhibition of Pseudomonas aeruginosa MurA expressed in Escherichia coli BL21(lambdaDE3) using UNAG and PEP as substrate incubated for 10 mins prior to PEP addition measured after 60 mins by spectrophotometric analysis
[7] = target: UDP-N-acetylglucosamine 1-carboxyvinyltransferase (Escherichia coli K-12, UniProt P0A749, C115D); assay: Inhibition of Escherichia coli MurA C115D mutant expressed in Escherichia coli BL21(lambdaDE3) using UNAG and PEP as substrate incubated for 10 mins prior to PEP addition measured after 60 mins by spectrophotometric analysis
[8] = target: UDP-N-acetylglucosamine 1-carboxyvinyltransferase (Escherichia coli K-12, UniProt P0A749); assay: Inhibition of Escherichia coli MurA expressed in Escherichia coli BL21(lambdaDE3) using UNAG and PEP as substrate incubated for 10 mins prior to PEP addition measured after 60 mins by spectrophotometric analysis
Pseudomonas aeruginosa = assay: microbe, parasite or virus in culture; assay type: functional; settings: ATCC 27853
Escherichia coli [9] = assay: microbe, parasite or virus in culture; assay type: functional; settings: ATCC 25922
[10] = Induction of GSSG formation in citrate buffer at 100 uM by RP-LC/MS analysis
[11] = Induction of GSH-adduct formation in citrate buffer at100 uM by RP-LC/MS analysis; settings: 100 µM
Dengue virus = settings: at 50 µM
[12] = target: Prothrombin (Homo sapiens) (UniProt P00734); settings: at 25 µM
[13] = target: Methionine aminopeptidase 2 (Homo sapiens) (UniProt P50579); settings: at 10 µM
[14] = target: Methionine aminopeptidase 1 (Homo sapiens) (UniProt P53582); settings: at 10 µM
Escherichia coli [15] = settings: at 10 µM
[16] = system: UDP-N-acetylglucosamine 1-carboxyvinyltransferase (Escherichia coli K-12), P0A749 [C115D]; assay: Inhibition of Escherichia coli MurA C115D mutant expressed in Escherichia coli BL21(lambdaDE3) using UNAG and PEP as substrate at 50 to 500 uM incubated for 30 mins by 2,2'-dithiopyridine based spectrophotometric analysis
Outline: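 MurA (wild-type or C115D) was incubated with test compound at an equimolar ratio or 10-fold excess in 50 mM Tris pH 7.8 at room temperature for 30 min. 2,2'-Dithiodipyridine was then added in 0.5 M citrate pH 4 with 6 M urea for 30 min and quenched with 4% TFA. 2-Thiopyridone was measured by HPLC at 342 nm against a compound-free control.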

[17] = target: UDP-N-acetylglucosamine 1-carboxyvinyltransferase (Escherichia coli K-12) (UniProt P0A749); settings: 100 nM
[18] = target: UDP-N-acetylglucosamine 1-carboxyvinyltransferase (Escherichia coli K-12) (UniProt P0A749); settings: 200 nM

Chain of UDP-N-acetylglucosamine 1-carboxyvinyltransferase (Escherichia coli K-12, UniProt P0A749, C115D) (P0A749 whole entry C115D): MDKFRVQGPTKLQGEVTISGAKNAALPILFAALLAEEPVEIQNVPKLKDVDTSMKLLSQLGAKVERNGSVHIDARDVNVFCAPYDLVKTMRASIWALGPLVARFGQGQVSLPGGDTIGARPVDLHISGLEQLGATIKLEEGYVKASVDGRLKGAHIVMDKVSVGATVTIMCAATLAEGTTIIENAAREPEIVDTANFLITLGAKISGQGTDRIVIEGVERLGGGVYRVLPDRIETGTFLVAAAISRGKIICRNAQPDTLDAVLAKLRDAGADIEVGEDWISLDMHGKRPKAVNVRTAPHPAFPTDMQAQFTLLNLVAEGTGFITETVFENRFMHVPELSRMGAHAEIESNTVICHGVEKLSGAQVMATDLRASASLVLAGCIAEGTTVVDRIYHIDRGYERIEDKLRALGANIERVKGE
Chain of UDP-N-acetylglucosamine 1-carboxyvinyltransferase (Escherichia coli K-12, UniProt P0A749) (P0A749 whole entry): as the sequence (P0A749 whole entry C115D) above, with D115C counted along it
Chain of Methionine aminopeptidase 2 (Homo sapiens) (P50579 2-478 limits assumed): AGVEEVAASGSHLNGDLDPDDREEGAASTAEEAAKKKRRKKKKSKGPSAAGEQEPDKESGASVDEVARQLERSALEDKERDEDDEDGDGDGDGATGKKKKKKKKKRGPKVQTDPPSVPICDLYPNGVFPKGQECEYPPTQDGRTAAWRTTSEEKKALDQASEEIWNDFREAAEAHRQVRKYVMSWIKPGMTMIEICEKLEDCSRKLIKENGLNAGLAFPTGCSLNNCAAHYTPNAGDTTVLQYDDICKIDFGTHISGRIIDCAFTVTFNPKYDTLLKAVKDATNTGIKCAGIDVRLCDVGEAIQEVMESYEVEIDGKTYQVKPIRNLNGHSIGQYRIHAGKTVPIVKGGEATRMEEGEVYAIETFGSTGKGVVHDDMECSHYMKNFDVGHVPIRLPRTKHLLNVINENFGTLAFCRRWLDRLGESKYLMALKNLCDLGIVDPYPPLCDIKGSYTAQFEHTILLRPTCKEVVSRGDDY
Chain of UDP-N-acetylglucosamine 1-carboxyvinyltransferase (Escherichia coli K-12) (P0A749 whole entry): as the sequence (P0A749 whole entry C115D) above, with D115C counted along it
Chain of UDP-N-acetylglucosamine 1-carboxyvinyltransferase (Escherichia coli K-12), P0A749 [C115D] (P0A749 whole entry C115D): as the sequence (P0A749 whole entry C115D) above

Compound	IC50 [1] [µM]	IC50 (CAPAN-1) [µM]	IC50 (Ca-Ski) [µM]	IC50 (Calu-6) [µM]	IC50 (MeWo) [µM]	IC50 (A-431) [µM]	IC50 [2] [µM]	IC50 (HaCaT) [µM]	MIC (Staphylococcus aureus [3]) [µg/mL]	MIC (Staphylococcus aureus [4]) [µg/mL]	IC50 ([5]; read-out: IC50) [µM]	IC50 ([6]; read-out: IC50) [µM]	MIC (Pseudomonas aeruginosa) [µg/mL]	MIC (Escherichia coli [9]) [µg/mL]	inhibition (Dengue virus)	inhibition [12]	inhibition [13]	inhibition [14]	inhibition (Escherichia coli [15])	IC50 [7]	also measured
O=[N+]([O-])CBr [BROMO(NITRO)METHANE]	73	69	99	23	40	38	14	25	2 (≈ 14.3 µM)	2 (≈ 14.3 µM)	6.2	4	0.5 (≈ 3.57 µM)	1 (≈ 7.15 µM)	inactive	inactive	22%	inactive	85%		IC50 ([7]; read-out: IC50): 7.8 µM; IC50 ([8]; read-out: IC50): 4.6 µM; Activity [10]: Not Active; Activity [11]: Active
C=C1C(=O)O[C@@H]2/C=C(\CO)CC/C=C(\C)C[C@H](OC(=O)C(=C)[C@H](O)CO)[C@@H]12 [CNICIN]	≥ 100	93	≥ 100	44	≥ 100	27	82	80	> 32	> 32	20.4	10.3	> 32	> 32	inactive	inactive	9%	inactive	inactive	Not Active	
C[C@@H]1O[C@@H]1P(=O)(O)O [FOSFOMYCIN]	≥ 100	≥ 100	≥ 100	≥ 100	≥ 100	≥ 100	≥ 100	≥ 100	4 (≈ 29 µM)	4 (≈ 29 µM)	1.1	10.5	1 (≈ 7.24 µM)	2 (≈ 14.5 µM)	inactive	inactive	inactive	inactive	inactive	Not Active	IC50 ([8]; read-out: IC50): 0.1 µM; inhibition [16]: inactive; inhibition [17]: tde; inhibition [18]: inactive
C[N+](=O)[O-] [NITROMETHANE]	≥ 100	≥ 100	≥ 100	≥ 100	≥ 100	≥ 100	≥ 100	≥ 100	> 32	8 (≈ 131 µM)			8 (≈ 131 µM)	32 (≈ 524 µM)	inactive	inactive	inactive	inactive	inactive	Not Active	IC50 [5]: Not Active; IC50 [6]: Not Active; IC50 [8]: Not Active
